Assay results taken from ChEMBL document CHEMBL1141532, “Design and synthesis of tetrazole-based growth hormone secretagogue: the SAR studies of the O-benzyl serine side chain” (Bioorg Med Chem Lett, 2008).

Experiments:
[1] = target: Growth hormone secretagogue receptor type 1 (Homo sapiens, UniProt Q92847); experiment: […] human growth hormone secretagogue receptor assessed as measuring intracellular calcium level by FLIPR assay; format: functional, cell-based
[2] = test system: Rattus norvegicus; experiment: Increase of growth hormone release in rat plasma at 1.74 umol/kg, iv after 15 mins by radioimmunoassay relative to control; format: functional
Outline: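 Acute model in anesthetized rats. Dosed intravenously at 1.74 μmol/kg. Blood was drawn 15 min later and plasma was isolated. Rat GH was measured by radioimmunoassay. Results are given as percent increase in GH release over vehicle-treated control animals.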

Growth hormone secretagogue receptor type 1, sequence (Q92847 whole entry): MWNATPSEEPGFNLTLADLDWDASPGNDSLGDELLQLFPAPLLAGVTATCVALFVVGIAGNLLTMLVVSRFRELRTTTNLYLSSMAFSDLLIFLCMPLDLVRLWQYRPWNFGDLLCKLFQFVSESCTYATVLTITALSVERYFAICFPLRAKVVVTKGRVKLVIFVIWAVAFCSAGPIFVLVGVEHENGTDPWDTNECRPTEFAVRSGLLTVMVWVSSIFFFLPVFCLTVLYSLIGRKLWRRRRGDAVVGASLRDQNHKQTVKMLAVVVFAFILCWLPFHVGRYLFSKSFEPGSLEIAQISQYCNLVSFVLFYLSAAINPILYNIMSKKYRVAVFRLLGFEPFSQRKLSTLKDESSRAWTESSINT

## CC(C)(N)C(=O)N[C@H](COCc1ccc(OC(F)(F)F)cc1)c1nnnn1CCOC(=O)NCCCCO
[1]
  EC50: 33.2 nM

## COc1ccccc1COC[C@@H](NC(=O)C(C)(C)N)c1nnnn1CCOC(=O)NCCCCO
[1]
  EC50: 1.11 nM

## CC(C)(N)C(=O)N[C@H](COCc1cc(C(F)(F)F)cc(C(F)(F)F)c1)c1nnnn1CCOC(=O)NCCCCO
[1]
  EC50: 34 nM

## CC(C)(N)C(=O)N[C@H](COCc1ccccc1Cl)c1nnnn1CCOC(=O)NCCCCO
[1]
  EC50: 0.45 nM

## CC(C)(N)C(=O)N[C@H](COCc1cccc(OC(F)(F)F)c1)c1nnnn1CCOC(=O)NCCCCO
[1]
  EC50: 3.1 nM

## Cc1ccccc1COC[C@@H](NC(=O)C(C)(C)N)c1nnnn1CCOC(=O)NCCCCO
[1]
  EC50: 0.51 nM
[2]
  Activity: 1441%

## CC(C)(N)C(=O)N[C@H](COCc1ccccc1-c1ccccc1)c1nnnn1CCOC(=O)NCCCCO
[1]
  EC50: 0.34 nM
[2]
  Activity: 836%

## CC(C)(N)C(=O)N[C@H](COCc1ccccc1)c1nnnn1CCOC(=O)NCCCCO
[2]
  Activity: 750%

## CC(C)(N)C(=O)N[C@H](COCc1ccc(F)cc1F)c1nnnn1CCOC(=O)NCCCCO
[1]
  EC50: 0.42 nM
[2]
  Activity: 1081%

## CC(C)(N)C(=O)N[C@H](COCc1ccccc1-c1cccnc1)c1nnnn1CCOC(=O)NCCCCO
[1]
  EC50: 1.18 nM

## CC(C)(N)C(=O)N[C@H](COCc1cccc(Cl)c1Cl)c1nnnn1CCOC(=O)NCCCCO
[1]
  EC50: 0.61 nM

## CC(C)(N)C(=O)N[C@H](COCc1cc(Cl)cc(Cl)c1)c1nnnn1CCOC(=O)NCCCCO
[1]
  EC50: 6.75 nM

## CC(C)(N)C(=O)N[C@H](COCC1CCCCC1)c1nnnn1CCOC(=O)NCCCCO
[1]
  EC50: 1.66 nM
[2]
  Activity: 1654%

## CC(C)(N)C(=O)N[C@H](COCc1ccccc1C(F)(F)F)c1nnnn1CCOC(=O)NCCCCO
[1]
  EC50: 0.72 nM

## CC(C)(N)C(=O)N[C@H](COCc1cccc(C(F)(F)F)c1)c1nnnn1CCOC(=O)NCCCCO
[1]
  EC50: 1.79 nM

## CC(C)(N)C(=O)N[C@H](COCc1cccc(Cl)c1)c1nnnn1CCOC(=O)NCCCCO
[1]
  EC50: 1.6 nM

## Cc1noc(C)c1-c1ccccc1COC[C@@H](NC(=O)C(C)(C)N)c1nnnn1CCOC(=O)NCCCCO
[1]
  EC50: 1.04 nM
[2]
  Activity: 5237%

## CC(C)(N)C(=O)N[C@H](COCc1ccccc1C#N)c1nnnn1CCOC(=O)NCCCCO
[1]
  EC50: 1.26 nM
[2]
  Activity: 920%
